We go through 2 compounds from paper PMC8853703 (Chemical research in toxicology, 2021).

Common to all, as to format: cell-based, porcine
Data set [1] has as its system LLC-PK1 cells. Description: JC-10 mitochondrial transmembrane potential assay. The following applies: for effect of cisplatin on ΔΨm: CDDP 20 μM alone.
Data set [2] concerns LLC-PK1 cells. Description: MitoSOX Red mitochondrial superoxide detection assay. Particulars: CDDP 20 μM alone, 24 h. The gist of the method: (§1)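 LLC-PK1 cells (M199, 10% FBS, 1% PS; 37 °C, 5% CO2) were seeded at 1×10^4 cells/well overnight. Probe loading was 5 μM CM-H2DCFDA for 30 min (general ROS) or 2.5 μM MitoSOX Red for 10 min (mitochondrial superoxide), then 3 PBS washes. […] After PBS washes, fluorescence was read in PBS at Ex/Em 485/535 nm (DCF) or 510/580 nm (MitoSOX). Three independent experiments.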

In data set [3] the test system is LLC-PK1 cells. Description: CM-H2DCFDA general reactive oxygen species quantitation assay. Particulars: CDDP 20 μM alone, 24 h. In outline: as §1
For the next data set, the system named is caspase-3. Description: Caspase-3 activity assay. The following applies: CDDP 20 μM alone, 24 h.
The test system of a further data set is caspase-9. Description: Caspase-9 activity assay. Particulars: CDDP 20 μM alone, 24 h. In outline:
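Supernatant was mixed 1:1 with HEPES pH 7.4 caspase buffer (CHAPS, glycerol, EDTA, 10 mM DTT) holding 100 μM Ac-LEHD-pNA. Incubation was 90 min at 37 °C, read as absorbance at 400 nm, with activity normalised to BCA total protein.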

Regarding `N#CC(C#N)=NNc1ccc(OC(F)(F)F)cc1` [FCCP, Carbonyl cyanide-p-trifluoromethoxyphenylhydrazone], the “ΔΨm with positive control” value with LLC-PK1 cells [1] (FCCP 10 μM) is listed as “depolarized ΔΨm”.
As to `N.N.[Cl][Pt][Cl]` [cisplatin, cis-Diamminedichloroplatinum (II), reference compound], in the data set on LLC-PK1 cells [2], the “effect of cisplatin on O2•− generated in mitochondria” value is “increased”. Moreover, the “effect of cisplatin on ΔΨm” value is listed as “not significantly affected” in the data set with LLC-PK1 cells [1] (6 h), “substantial loss of the ΔΨm” in the data set on LLC-PK1 cells [1] (24 h) and “nearly complete gradient collapse” in the data set on LLC-PK1 cells [1] (48 h). For the same compound, in the data set on LLC-PK1 cells [3], the “effect of cisplatin on general ROS” value is reported as “increased”. Moreover, the “effect of cisplatin on caspase-3 activity” value in the data set on caspase-3 is “greatly elevated”. Moreover, the “effect of cisplatin on caspase-9 activity” value in the data set with caspase-9 is given as “greatly elevated”.
